TAAR1 antag: antagonists of human TAAR1 | AID 624466 | inhibition, % at 3 µM | Q96RJ0 | actives 1.5% (n = 360,000) | CHO RD-HGA16 TAAR1, Fluo-8 calcium fluorescence, antagonist;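 active means inhibition above a per-plate cutoff, the mean inhibition of test compounds on that plate plus 3 SD, cut at about 49% in these data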;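 further: 0% = DMSO plus EC80 beta-PEA response and 100% = DMSO alone without agonist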
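Material: RD-HGA16 CHO cells with stable hTAAR1 and Gα16; Dosing: single nominal final test compound concentration of 3 µM; Schedule: seeding 17-24 h prior, 75-min 37 °C, 30-min RT dye loading; Detection: kinetic Fluo-8 calcium fluorescence measurement; Measure: % inhibition from peak post-agonist over basal fluorescence ratio; Benchmarks: vehicle and agonist controls.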
OX1R antag-1: antagonists of human orexin 1 receptor (OX1R); OX1R-expressing cells, FRET antagonist read-out; actives 1.8% (n = 330,000); inhibition, % at 6.6 µM; in the data active means inhibition mostly above about 38%, no sharp cut-off; inactive means mostly below about 40%;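 further: 0% = agonist challenge alone and 100% = reference antagonist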
Target sequence (O43613 whole entry, looked up): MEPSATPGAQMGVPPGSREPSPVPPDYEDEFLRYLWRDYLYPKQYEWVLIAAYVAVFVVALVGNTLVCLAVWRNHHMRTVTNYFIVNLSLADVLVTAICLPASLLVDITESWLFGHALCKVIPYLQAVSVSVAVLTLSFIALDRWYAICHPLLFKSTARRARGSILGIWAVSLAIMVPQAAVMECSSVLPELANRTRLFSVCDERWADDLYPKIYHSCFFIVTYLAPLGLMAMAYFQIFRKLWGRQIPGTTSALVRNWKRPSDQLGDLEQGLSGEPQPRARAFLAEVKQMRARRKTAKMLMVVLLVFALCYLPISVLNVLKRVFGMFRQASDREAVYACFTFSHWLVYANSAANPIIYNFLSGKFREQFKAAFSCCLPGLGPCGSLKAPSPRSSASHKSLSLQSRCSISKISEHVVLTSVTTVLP
TAAR1 agonist: agonists of human TAAR1; CHO RD-HGA16 TAAR1, Fluo-8 calcium fluorescence; vehicle wells 0%, saturating PEA agonist 100%; activation, % at 3 µM; actives 0.99% (n = 360,000); AID 624467;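 active means activation above the mean activation of all test compounds in the run plus 3 SD, cut at about 38% in these data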
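Test system: RD-HGA16 (CHO) cells co-expressing Gα16 and hTAAR1 | Doses: Single dose, 3 µM | Schedule: 17-24 h seeding, 75 min 37 °C dye, 30 min RT | Evaluation: % activation from peak over basal fluorescence ratio, DMSO-to-PEA scaled | Technique: Kinetic Fluo-8 calcium fluorescence | Benchmarks: Low control DMSO, high control PEA (EC100)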
OX1R antag-2: antagonists of human orexin 1 receptor | actives 0.43% (n = 330,000) | CHO/OX1R cells, Fluo-8 calcium fluorescence, orexin A | inhibition, % at 5 µM;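 active means inhibition above its plate's threshold, mean inhibition of all tested compounds on the plate plus 3 SD, cut at about 37% in these data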;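 further: 0% = orexin A challenge wells and 100% = SB-334867-A antagonist wells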
GalR3 antag: antagonists of human GalR3 | O60755 | HEK293 GalR3-CNG cAMP membrane potential fluorescence; galR3 body fused to GalR1 C-terminus | inhibition, % at 3 µM | actives 0.44% (n = 360,000);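 active means inhibition above the screen-wide average plus 3 SD, cut at about 13% in these data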;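 further: forskolin and galanin both at EC90 stimulate the cells; cAMP rise reported by CNG channel membrane potential dye signal; 0% = forskolin plus galanin with DMSO and 100% = forskolin alone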
CHO parental Ca: counter-screen for OX1R antagonists: effect in parental CHO cells; parental CHO-K1, ATP-induced calcium, Fluo-8 fluorescence; inhibition, % at 5.6 µM; actives 0.63% (n = 330,000); AID 463079;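 active means inhibition above that plate's mean sample inhibition plus 3 SD, cut at about 26% in these data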;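 further: 0% = ATP-challenged DMSO wells and 100% = DMSO wells without ATP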
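Material – parental CHO cells · Reagent – ATP stimulus · Compound – single nominal dose of 5.6 µM per compound · Detection – Fluo-8 fluorescence · Read-out basis – percent inhibition of calcium signal · Controls – ATP-challenged DMSO wells low, unchallenged DMSO wells high · Repeats – no replicates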
nonsel antag count: counter-screen for TAAR1 antagonists: nonselective antagonists | inhibition, % at 3 µM | AID 651780 | shares compounds with TAAR1 antag | counterscreen cell line, calcium fluorescence, antagonist mode | actives 77% (n = 2,400); in the data active means inhibition above about 22%;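 further: CHO-Ga16 host cells stimulated with ATP at an EC80 level; 0% = agonist EC80 plus vehicle and 100% = vehicle without agonist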
TAAR1 ant conf: human TAAR1 antagonism, confirmed; shares compounds with TAAR1 antag; TAAR1-expressing cells, fluorescence antagonist read-out; inhibition, % at 3 µM; actives 40% (n = 2,400); in the data active means inhibition above about 49%;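 further: CHO-Ga16 host cells challenged with agonist PEA near its EC80; 0% = agonist at EC80 plus vehicle and 100% = vehicle with no agonist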
Ga16 ag counter: nonselective Ga16 agonist in TAAR1 antagonist counter-screen; Ga16-expressing cells, calcium fluorescence, agonist counterscreen; AID 651953; shares compounds with TAAR1 antag; actives 18% (n = 2,400); activation, % at 3 µM; in the data active means activation above about 12%;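 further: 0% = vehicle wells and 100% = saturating stimulus response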
TAAR1 ag counter: activates human TAAR1 in antagonist counter-screen; actives 2% (n = 2,400); shares compounds with TAAR1 antag; hTAAR1 cell line, fluorescence activation, agonist mode; activation, % at 3 µM; in the data active means activation above about 37%;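 further: CHO cells stably expressing TAAR1 with calcium dye readout; 0% = DMSO vehicle and 100% = full agonist response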
Active calls of the source: *; · = no result shown. Hits are enriched below; roughly 4.2% of the tested compounds scored in any of these assays.

SMILES	TAAR1 antag	OX1R antag-1	TAAR1 agonist	OX1R antag-2	GalR3 antag	CHO parental Ca	nonsel antag count	TAAR1 ant conf	Ga16 ag counter	TAAR1 ag counter
O=C(Nc1c(F)cccc1F)c1cnc(N2CCN(c3ccccn3)CC2)c2ccccc12	63.3*	25.7	14.0	-27.2	-1.4	-15.4	34.6*	59.6*	6.7	4.9
N#C/C(=C\c1cccnc1)C(=O)Nc1ccc(C(=O)O)cc1	3.1	9.5	1.7	4.3	-2.8	-5.9	·	·	·	·
O=C(Nc1ccc(-c2cn3ccsc3n2)cc1)C1COc2ccccc2O1 (stereo not drawn)	59.6*	49.9	23.5	6.3	1.3	8.2	37.9*	56.4*	15.3*	11.0
CCCN1C(=O)c2n[nH]c(C(C)C)c2C1c1cccc(C(F)(F)F)c1 (stereo not drawn)	-3.4	·	-1.7	·	-5.7	·	·	·	·	·
OC(c1ccc(F)c(F)c1)c1nc(-c2ccc3ccccc3c2)cs1 (stereo not drawn)	55.3*	·	22.7	·	-0.3	·	32.4*	36.9	12.8*	13.8
CCOC(=O)C1=C(COC(=O)/C=C/c2cccc([N+](=O)[O-])c2)NC(=O)NC1C (stereo not drawn)	58.4*	20.6	24.0	-21.2	-2.3	-10.6	20.9	56.3*	14.7*	19.8
CCOc1ccc(NC(=O)c2ccc(OCC3CCCO3)cc2)cc1S(=O)(=O)N(CC)CC (stereo not drawn)	22.7	5.7	10.6	-22.2	-6.4	-22.3	·	·	·	·
CN(C)C(=O)COC(=O)c1ccccc1OCC(=O)Nc1ccc(SC(F)F)cc1	63.7*	11.3	16.7	-19.5	5.2	-20.8	32.1*	51.1*	10.6	8.2
COc1ccc(C(=O)C2CCCN(Cc3c(O)cccc3OC)C2)cc1OC (stereo not drawn)	-6.1	3.0	-0.2	-19.1	-9.8	-13.8	·	·	·	·
C[C@H](CO)N1C[C@H](C)[C@@H](CN(C)C(=O)Nc2ccc(C(F)(F)F)cc2)Oc2c(NC(=O)Nc3ccc4c(c3)OCO4)cccc2C1=O	32.6	17.8	7.8	-2.8	-4.8	-17.4	·	·	·	·
O=C(N[C@H](Cc1ccccc1)C(=O)NCc1cccc2ccccc12)[C@H]1O[C@@H](n2ccc(=O)[nH]c2=O)[C@H](O)[C@@H]1O	-3.4	·	0.8	·	0.6	·	·	·	·	·
COc1ccc(-c2c(C(=O)c3ccc(Br)cc3)[nH]c(N)c2C(=O)c2ccccc2)cc1OC	60.3*	·	15.6	·	-7.1	·	8.8	33.9	9.5	25.9
O=C(Cc1c[nH]c2ccccc12)Nc1ccc(Nc2cccnc2)c(-c2ccc(Cl)c(Cl)c2)c1	70.6*	·	10.8	·	-4.5	·	38.4*	56.4*	8.7	10.3
COc1ccc(CCN(C(=O)c2snc(C(N)=O)c2N)C(C(=O)NCC2CCCO2)c2ccc(F)cc2)cc1OC (stereo not drawn)	58.4*	·	22.6	·	-5.8	·	30.7*	44.1	8.8	9.5
CC(C)(C)OC(=O)C[C@@H]1C/C=C\C[C@@H](CC(=O)N[C@H](CO)Cc2ccccc2)C(=O)N2CCC[C@H]2COC1=O	67.4*	6.1	21.5	6.4	-2.2	-8.0	29.8*	50.3*	11.7*	11.3
O=C(Nc1ccc(F)cc1F)C1(c2cccs2)CCOCC1	-2.5	9.5	-0.6	-18.8	0.6	-7.9	·	·	·	·
Cc1ccc(NC(=O)Nc2ccc(F)cc2F)c(OC(F)F)c1	1.1	18.8	25.2	-20.6	-7.0	9.1	·	·	·	·
O=C(O)Cc1cn(-c2ccccc2)nc1-c1ccccc1	-9.5	16.4	0.1	2.1	1.8	-16.9	·	·	·	·
CN(c1ccccc1)S(=O)(=O)c1cc(C(=O)N2CCN(c3ccccn3)CC2)ccc1Cl	59.5*	15.3	7.4	-25.8	-5.2	-11.2	18.8	33.7	6.3	4.5

Assay outcomes deposited in PubChem by The Scripps Research Institute Molecular Screening Center.
